Only some compounds are listed: those with a hit (about 2% of all), similar ones and a draw of the others.
S100A4 inh HTS: inhibitors of human S100A4 binding to myosin IIA peptide; 0.14% of 360,000 active; AID 652163; P26447; inhibition, % at 10.7 µM; S100A4/TAMRA-MyoIIA peptide fluorescence polarization;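 active = mean inhibition of at least 70% across replicates, with every replicate also reaching that level; inconclusive = mean inhibition reaches 70% but some replicates fall short; inactive = mean inhibition below 70%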
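Material: S100A4 monomer protein | Medium: HEPES pH 7.2 with CaCl2, KCl, NaCl, DTT, Triton | Reagent: Labelled myosin peptide probe, 5 nM | Doses: One dose per compound | Times: 5 min incubation before reading | Benchmarks: Neutral control DMSO, positive control TFP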
XiGFP reactiv: activators of X-chromosome reactivation in mouse fibroblasts; activation, % at 7.58 µM; XiGFP mouse fibroblasts, % GFP-positive cells imaging, 3 d; cells co-treated with 5-aza-dC sensitizer; scaled so ellipticine positive control = 100%; 0.055% of 360,000 active; AID 743238;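 active = mean normalized replicate activation at least 10% and every replicate at or above 10%; inconclusive = only one of the two criteria met; inactive = mean below 10% and not all replicates reach 10%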;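 note: 0% = median of on-plate neutral control wells and 100% = ellipticine 6 µM median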
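Schedule: 3 d treatment, 15 min room-temperature fixation; system: 68-5-11 XiGFP fibroblast line; buffer or medium: DMEM plus 5-aza-dC sensitizer; control set: ellipticine 6 µM positive control; compound: one concentration, pinned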
DENV2 CPE: protects cells from dengue virus 2 cytopathic effect; DENV2-infected cells, cytopathic effect rescue, plate reader; CPE inhibition, % at 9.99 µM; 1.7% of 350,000 active; in the data active = CPE inhibition above about 20%, passing the limit was not always enough; inconclusive = no clear call, values can overlap the other calls; tested in BHK-21 cells;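 note: 0% = median of neutral control wells and 100% = median of positive control wells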
E-selectin induc: induces E-selectin expression in human endothelial cells; 0.37% of 260,000 active; P16581; activation, % at 7.58 µM; HUVEC E-selectin immunofluorescence imaging; normalized: neutral wells 0, TNF-alpha wells 100;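 active = mean E-selectin-positive cell signal at least 10% of the positive control, reached in at least 60% of replicates, without over 20% cell loss; inconclusive = no rule given, readout overlaps actives, possibly toxicity-flagged; inactive = the rest, including those meeting only one limit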
Target sequence (P16581 whole entry, looked up): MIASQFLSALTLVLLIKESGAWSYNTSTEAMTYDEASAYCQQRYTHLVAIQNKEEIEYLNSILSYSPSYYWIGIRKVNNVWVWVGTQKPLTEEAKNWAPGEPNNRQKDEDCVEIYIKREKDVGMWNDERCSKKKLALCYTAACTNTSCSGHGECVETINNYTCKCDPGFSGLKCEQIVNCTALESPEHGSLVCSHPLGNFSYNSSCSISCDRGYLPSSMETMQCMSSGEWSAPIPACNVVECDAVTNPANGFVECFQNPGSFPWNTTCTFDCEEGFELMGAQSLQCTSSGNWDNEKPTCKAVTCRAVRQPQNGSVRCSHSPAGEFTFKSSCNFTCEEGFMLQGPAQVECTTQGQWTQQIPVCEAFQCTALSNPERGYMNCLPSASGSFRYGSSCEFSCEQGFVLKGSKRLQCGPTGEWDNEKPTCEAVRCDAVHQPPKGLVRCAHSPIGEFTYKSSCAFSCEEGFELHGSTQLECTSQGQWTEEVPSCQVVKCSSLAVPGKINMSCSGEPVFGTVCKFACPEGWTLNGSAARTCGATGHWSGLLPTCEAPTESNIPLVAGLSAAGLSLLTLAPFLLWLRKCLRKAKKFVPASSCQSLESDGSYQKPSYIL
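material = human umbilical vein endothelial cells (HUVEC), E-selectin induction | quantity = 3,000 cells/well | medium = EGM-2 growth medium on 0.1% gelatin-coated wells | technique = immunofluorescence imaging | read-out basis = % PE-positive cells | control set = TNF-alpha positive control, DMSO neutral control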
An asterisk follows results filed as active; ? = inconclusive; / = not tested or not shown; ! = a repeat was not active.

SMILES	S100A4 inh HTS	XiGFP reactiv	DENV2 CPE	E-selectin induc
O=C(CSc1ncccc1-c1nc2ccccc2[nH]1)N1CCc2ccccc21	0	0	3	/
COc1ccc(NC(=O)N(C)C[C@H]2Oc3ccc(N(C)C)cc3CC(=O)N([C@H](C)CO)C[C@@H]2C)cc1	-10	0	16	327*
CC(C)C[C@H]1CNC(=O)C(=O)N1CC1CCN(CC2CCC(C)CC2)CC1 (stereo partly drawn)	1	0	-3	0
COc1ccc([C@@H]2CC=C(C(=O)O)[C@H](c3ccc(Cl)cc3)N2S(=O)(=O)c2ccc(C)cc2)cc1OC	-2	0	-9	0
NC(=O)CC(NC(=O)Cc1ccc(Cl)cc1)c1ccc(NC2CC3CCC2C3)c([N+](=O)[O-])c1 (stereo not drawn)	5	0	8	0
CC1CCN(c2ncnc3c2cnn3-c2ccccc2)CC1	1	0	-4	0
CCCNC(=O)C[C@@H]1CC[C@H]2[C@@H](COC[C@H](O)CN2C(=O)c2ccccn2)O1	-5	0	11	0
COc1ccc(-c2ccccc2[C@@H]2[C@H](C#N)N(C(=O)C3CC3)[C@H]2CO)cc1	3	0	45*	0
Nc1ccc2c3c(cccc13)-c1ccccc1-2	5	117*	-4	0
COc1ccc(-c2ccc([C@@H]3[C@@H](CO)N4CCCCN(CC5CCOCC5)C[C@H]34)cc2)cc1	2	0	48*	0
C/C=C/c1ccc([C@H]2[C@@H](CO)N(CC3CC3)C23CN(S(C)(=O)=O)C3)cc1	0	0	51*	0
CCOCCn1c(CN2CCN(C)CC2)nc2c1c(=O)n(C)c(=O)n2C	0	0	-6	/
CC(Oc1ccc(Br)cc1Br)C(=O)Nc1cccnc1 (stereo not drawn)	-4	0	-1	0
CCNC(=O)N1C[C@H]2CON(C)[C@H]2C[C@H]1c1ccc(N2CCCCC2)cc1	-9	0	18	0
COc1ccc2c3c([nH]c2c1)[C@@H](CO)N(C(=O)CN1CCOCC1)CC31CN(Cc2ccccc2)C1	2	0	40*	1
C=CC[C@H]1CC(C)=C[C@H](CC=C)N1C(=O)c1cc(COc2ccccc2SC)on1	0	0	6	/
C[C@H]1CN([C@@H](C)CO)C(=O)c2cc(C#CCN(C)C)cnc2O[C@H]1CN(C)C(=O)NC1CCCC1	8	1	9	2
C[C@@H]1CCCCO[C@H](CN(C)C(=O)NC2CCCCC2)[C@@H](C)CN([C@@H](C)CO)C(=O)c2cc(NC(=O)Nc3ccc(C(F)(F)F)cc3)ccc2O1	143*	0	-4	0
CCOc1ccc(CCNC(=O)c2ccccc2OCc2c(C)noc2C)cc1OCC	1	0	-1	0
Cc1cc(Cn2nc(C(=O)NCC3CC3)cc2-c2ccccc2)on1	0	0	22*	1
CC(C)C#Cc1ccc([C@@H]2[C@@H](CO)N3CCCCN(CC4CC4)C[C@H]23)cc1	-8	0	-8	0
O=C(CCn1nnc(-c2cccs2)n1)NCc1ccccc1Cl	-3	/	-8	/
CN1/C(=C\C=O)C(C)(C)c2ccccc21	-37	0	/	3
CN1CCCCN2[C@@H](CO)[C@@H](c3ccc(C#CC4(O)CCCC4)cc3)[C@@H]2C1	92*	0	0	0
COc1ccc(NC(=O)Nc2ccc3c(c2)CC(=O)N([C@H](C)CO)C[C@@H](C)[C@@H](CN(C)S(=O)(=O)c2cn(C)cn2)O3)cc1	-11	-1	-5	/
SMILES	S100A4 inh HTS	XiGFP reactiv	DENV2 CPE	E-selectin induc
CCOC(=O)c1c(S(=O)(=O)NCC(=O)Nc2ccccc2OC)c(C)n(C)c1C	-7	0	2	/
O=C(CCN1CCCCC1)N[C@H]1CC[C@@H](CCNS(=O)(=O)c2ccc(Cl)cc2)O[C@H]1CO	82*	0	19	-2
O=C(NCCc1ccccc1)[C@@H]1[C@@H](CO)[C@@H]2Cn3c(cccc3=O)[C@H]1N2Cc1ccccn1	14	0	3	0
CC(Oc1cc2oc(=O)c3c(c2cc1Cl)CCC3)C(=O)NCC1CCC(C(=O)O)CC1 (stereo not drawn)	-1	0	-4	/
CCCC#Cc1ccc([C@@H]2[C@@H](CO)N3CCCCN(Cc4cncnc4)C[C@@H]23)cc1	10	0	26*	0
CCn1c(CCC(=O)O)nc2cc(S(=O)(=O)N3CCOCC3)ccc21	7	0	13	117*
CCCN1C[C@H](C)[C@@H](OC)CN(C)C(=O)c2ccc(NC(=O)Nc3c(C)noc3C)cc2OC[C@H]1C	3	0	21*	0
C[C@@H]1CN([C@H](C)CO)C(=O)c2cc(NC(=O)Nc3cccc4ccccc34)ccc2O[C@@H](C)CCCCO[C@@H]1CN(C)Cc1ccc(C(F)(F)F)cc1	/	0	72*	0
C[C@H](CO)N1C[C@H](C)[C@H](CN(C)S(=O)(=O)c2cccs2)OCCCC[C@H](C)Oc2ccc(NC(=O)Nc3ccc(F)cc3)cc2C1=O	-10	-1	0	0
CN(Cc1ccccc1)c1ccc(C(CC(N)=O)NC(=O)Cc2ccc(Br)cc2)cc1[N+](=O)[O-] (stereo not drawn)	56	-1	136*	0
Cc1ccc(NC(=S)Nc2cccc3cnccc23)cc1	4	0	72*	/
CO[C@H]1CN(C)C(=O)c2ccc(NC(=O)c3ccc(F)cc3)cc2OC[C@@H](C)N(C(=O)CC2CC2)C[C@H]1C	-9	6	4	0
COc1cc(/C=N/NC(=O)c2ccccn2)cc2c1OCO2	-2	0	-2	0
O=C(C[C@@H]1CC[C@@H]2[C@H](COC[C@H](O)CN2CC2CCOCC2)O1)N1CCOCC1	0	0	102*	0
CS(=O)(=O)N1CC2(C1)[C@@H](c1ccccc1)[C@@H](CO)N2Cc1ccccc1	-20	0	28*	0
Cc1ccc(-c2cnc(NCc3cc4c(cc3[N+](=O)[O-])OCO4)n2C)cc1C	0	0	5	/
Cc1ccc(S(=O)(=O)Nc2ccc3c(c2)C(=O)N([C@@H](C)CO)C[C@H](C)[C@@H](CN(C)S(C)(=O)=O)OCCCC[C@@H](C)O3)cc1	0	0	26*	1
COc1ccc2c3c([nH]c2c1)[C@@H](CO)N(C(=O)c1ccc(F)cc1)CC31CN(Cc2cccnc2)C1	-32	0	7	0
O=C([C@@H]1[C@@H](CO)[C@@H]2Cn3c(cccc3=O)[C@H]1N2C(=O)CC1CC1)N1CCCCC1	3	0	148*	-1
